# Data taken from ChEMBL document CHEMBL1141286, “Benzochromenones from the marine crinoid Comantheria rotula inhibit hypoxia-inducible factor-1 (HIF-1) in cell-based reporter assays and differentially suppress the growth of certain tumor cell lines” (J Nat Prod, 2007).
# Columns and labels:
# [1] = system: IGROV-1; experiment: Growth inhibition of human IGROV1 cells; format: functional; details: for CC50: read-out: Log LC50 (the source's name) (converted); for TGI: read-out: Log TGI (converted)
# [2] = system: SW-620; experiment: Growth inhibition of human SW620 cells; format: functional; details: for CC50: read-out: Log LC50 (the source's name) (converted); for TGI: read-out: Log TGI (converted)
# [3] = Growth inhibition of human OVACAR3 cells; format: functional; details: for CC50: read-out: Log LC50 (the source's name) (converted); for TGI: read-out: Log TGI (converted)
# [4] = system: MOLT-4; experiment: Growth inhibition of human MOLT4 cells; format: functional; details: for CC50: read-out: Log LC50 (the source's name) (converted); for TGI: read-out: Log TGI (converted)
# [5] = system: SK-MEL-5; experiment: Growth inhibition of human SK-MEL5 cells; format: functional; details: for TGI: read-out: Log TGI (converted)
# [6] = system: COLO 205; experiment: Growth inhibition of human COLO205 cells; format: functional; details: for CC50: read-out: Log LC50 (the source's name) (converted); for TGI: read-out: Log TGI (converted)
# [7] = system: SNB-75; experiment: Growth inhibition of human SNB75 cells; format: functional; details: for TGI: read-out: Log TGI (converted)
# [8] = system: TK-10; experiment: Growth inhibition of human TK10 cells; format: functional; details: for TGI: read-out: Log TGI (converted)
# [9] = system: HL-60; experiment: Growth inhibition of human HL60 cells; format: functional; details: for TGI: read-out: Log TGI (converted)
# [10] = system: CCRF-CEM; experiment: Growth inhibition of human CCRF-CEM cells; format: functional; details: for TGI: read-out: Log TGI (converted)
# [11] = system: NCI-H522; experiment: Growth inhibition of human NCI-H522 cells; format: functional; details: for CC50: read-out: Log LC50 (the source's name) (converted); for TGI: read-out: Log TGI (converted)
# [12] = molecular target: Hypoxia inducible factors; HIF-1-alpha, HIF-2-alpha (Homo sapiens, UniProt Q16665+Q99814); experiment: Inhibition of HIF1 activation in human T47D cells by TK-luciferase assay; format: cell-based
# Outline: (§1)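 HIF-1 reporter (pHRE-TK-Luc) assays in transfected PC-3 or T47D cells; HIF-1 induced by hypoxia or by the hypoxia mimetic 1,10-phenanthroline (10 μM); compounds at half-log concentrations; luciferase activity measured; IC50 from experiments in triplicate.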
# [13] = system: HCT-15; experiment: Growth inhibition of human HCT15 cells; format: functional; details: for CC50: read-out: Log LC50 (the source's name) (converted); for TGI: read-out: Log TGI (converted)
# [14] = system: SN12C; experiment: Growth inhibition of human SN12C cells; format: functional; details: for TGI: read-out: Log TGI (converted)
# [15] = Inhibition of 1,10-phenanthroline-induced HIF1 activation in PC3 cells by TK-luciferase assay; format: cell-based; details: Homo sapiens, PC-3; outline: as §1
# [16] = system: OVCAR-4; experiment: Growth inhibition of human OVACAR4 cells; format: functional; details: for TGI: read-out: Log TGI (converted)
# [17] = system: SK-MEL-28; experiment: Growth inhibition of human SK-MEL28 cells; format: functional; details: for CC50: read-out: Log LC50 (the source's name) (converted); for TGI: read-out: Log TGI (converted)
# [18] = system: Hs-578T; experiment: Growth inhibition of human HS578T cells; format: functional
# [19] = system: SK-MEL-2; experiment: Growth inhibition of human SK-MEL2 cells; format: functional; details: for TGI: read-out: Log TGI (converted)
# [20] = system: HT-29; experiment: Growth inhibition of human HT29 cells; format: functional; details: for CC50: read-out: Log LC50 (the source's name) (converted); for TGI: read-out: Log TGI (converted)
# [21] = Inhibition of HIF1 activation in PC3 cells by TK-luciferase assay; format: cell-based; details: Homo sapiens, PC-3; outline: as §1
# [22] = system: A498; experiment: Growth inhibition of human A498 cells; format: functional; details: for TGI: read-out: Log TGI (converted)
# [23] = system: 786-0; experiment: Growth inhibition of human 786-0 cells; format: functional; details: for TGI: read-out: Log TGI (converted)
# [24] = system: UACC-257; experiment: Growth inhibition of human UACC257 cells; format: functional; details: for TGI: read-out: Log TGI (converted)
smiles,measurement,setting,value
COc1cc(O)cc2cc3oc(C)cc(=O)c3c(O)c12,GI50,[1],0.437 µM
same,CC50,[1],> 100 µM
same,TGI,[1],23.4 µM
same,GI50,[2],0.295 µM
same,CC50,[2],> 100 µM
same,TGI,[2],17 µM
same,GI50,[3],> 100 µM
same,CC50,[3],22.4 µM
same,TGI,[3],91.2 µM
same,GI50,[4],17.8 µM
same,CC50,[4],> 100 µM
same,TGI,[4],51.3 µM
same,GI50,[5],0.457 µM
same,LC50,[5],34.7 µM
same,TGI,[5],12 µM
same,GI50,[6],20.4 µM
same,CC50,[6],> 100 µM
same,TGI,[6],55 µM
same,GI50,[7],46.8 µM
same,LC50,[7],> 100 µM
same,TGI,[7],> 100 µM
same,GI50,[8],20.4 µM
same,LC50,[8],> 100 µM
same,TGI,[8],61.7 µM
same,GI50,[9],20.9 µM
same,LC50,[9],83.2 µM
same,TGI,[9],41.7 µM
same,GI50,[10],30.2 µM
same,LC50,[10],> 100 µM
same,TGI,[10],100 µM
same,GI50,[11],2.19 µM
same,CC50,[11],93.3 µM
same,TGI,[11],22.9 µM
same,IC50,[12],3.4 µM
same,GI50,[13],23.4 µM
same,CC50,[13],> 100 µM
same,TGI,[13],70.8 µM
same,GI50,[14],32.4 µM
same,LC50,[14],> 100 µM
same,TGI,[14],> 100 µM
same,IC50,[15],2.5 µM
same,GI50,[16],45.7 µM
same,LC50,[16],> 100 µM
same,TGI,[16],> 100 µM
same,GI50,[17],24 µM
same,CC50,[17],> 100 µM
same,TGI,[17],63.1 µM
same,GI50,[18],0.589 µM
same,LC50,[18],> 100 µM
same,GI50,[19],4.9 µM
same,LC50,[19],> 100 µM
same,TGI,[19],35.5 µM
same,GI50,[20],29.5 µM
same,CC50,[20],> 100 µM
same,TGI,[20],> 100 µM
same,IC50,[21],3.3 µM
same,GI50,[22],0.617 µM
same,LC50,[22],> 100 µM
same,TGI,[22],11.7 µM
same,GI50,[23],20 µM
same,LC50,[23],> 100 µM
same,TGI,[23],50.1 µM
same,GI50,[24],45.7 µM
same,LC50,[24],> 100 µM
same,TGI,[24],> 100 µM
CCCc1cc(=O)c2c(OC)c3c(OC)cc(OC)cc3cc2o1,GI50,[1],60.3 µM
same,CC50,[1],> 100 µM
same,TGI,[1],> 100 µM
same,GI50,[2],> 100 µM
same,CC50,[2],> 100 µM
same,TGI,[2],> 100 µM
same,GI50,[3],38.9 µM
same,CC50,[3],> 100 µM
same,TGI,[3],> 100 µM
same,GI50,[4],> 100 µM
same,CC50,[4],> 100 µM
same,TGI,[4],30.2 µM
same,GI50,[5],45.7 µM
same,LC50,[5],> 100 µM
same,TGI,[5],> 100 µM
same,GI50,[6],> 100 µM
same,CC50,[6],> 100 µM
same,TGI,[6],> 100 µM
same,GI50,[7],74.1 µM
same,LC50,[7],> 100 µM
same,TGI,[7],> 100 µM
same,GI50,[8],37.2 µM
same,LC50,[8],> 100 µM
same,TGI,[8],> 100 µM
same,GI50,[9],42.7 µM
same,LC50,[9],> 100 µM
same,TGI,[9],> 100 µM
same,GI50,[10],58.9 µM
same,LC50,[10],> 100 µM
same,TGI,[10],100 µM
same,GI50,[11],32.4 µM
same,CC50,[11],> 100 µM
same,TGI,[11],> 100 µM
same,IC50,[12],3.9 µM
same,GI50,[13],35.5 µM
same,CC50,[13],> 100 µM
same,TGI,[13],> 100 µM
same,GI50,[14],> 100 µM
same,LC50,[14],> 100 µM
same,TGI,[14],> 100 µM
same,IC50,[15],> 10 µM
same,GI50,[16],81.3 µM
same,LC50,[16],> 100 µM
same,TGI,[16],> 100 µM
same,GI50,[17],> 100 µM
same,CC50,[17],> 100 µM
same,TGI,[17],> 100 µM
same,GI50,[18],33.1 µM
same,LC50,[18],> 100 µM
same,TGI,[18]; read-out: Log TGI (converted),> 100 µM
same,GI50,[19],> 100 µM
same,LC50,[19],> 100 µM
same,TGI,[19],> 100 µM
same,GI50,[20],26.3 µM
same,CC50,[20],> 100 µM
same,TGI,[20],> 100 µM
same,IC50,[21],> 10 µM
same,GI50,[22],3.47 µM
same,LC50,[22],> 100 µM
same,TGI,[22],> 100 µM
same,GI50,[23],91.2 µM
same,LC50,[23],> 100 µM
same,TGI,[23],> 100 µM
same,GI50,[24],> 100 µM
same,LC50,[24],> 100 µM
same,TGI,[24],> 100 µM
